Measurements pooled from the literature.
Compare with care: the assays were run in different laboratories.
Observed: enzyme activity
Mode: inhibitor
HIPK4: Homeodomain-interacting protein kinase 4 (HIPK4, Homo sapiens, UniProt Q8NE63)
TcPGFS: TcPGFS (Trypanosoma cruzi, UniProt Q8I6L9)
MARK2: Serine/threonine-protein kinase MARK2 (MARK2, Homo sapiens, UniProt Q7KZI7)

| SMILES | target | assay | conditions | remaining activity [%] |
| --- | --- | --- | --- | --- |
| COc1cc(Cl)c(C(=O)N[C@@H](CN[C@H]2CC[C@@H](N)CC2)Cc2ccc(C#N)cc2)cc1-c1ccc(CN[C@H](C)c2ccc(C)cc2)o1 | Cyclin-dependent kinase-like 2 (CDKL2, Homo sapiens, UniProt Q92772) |  | 1 µM | 93 |
| CC[C@H](C)[C@H](NC(=O)[C@H](CCC(N)=O)NC(=O)[C@H](CC(C)C)NC(=O)[C@H](CCSC)NC(=O)[C@H](CCCCN)NC(=O)[C@H](CO)NC(=O)[C@H](CO)NC(=O)[C@H](CCSC)NC(=O)[C@H](CC(C)C)NC(=O)[C@H](CC(N)=O)NC(=O)[C@@H](NC(=O)[C@@H](NC(=O)[C@H](CO)NC(=O)[C@H](CC(C)C)NC(=O)[C@H](CS)NC(=O)[C@H](CCCNC(=N)N)NC(=O)[C@H](CC(=O)O)NC(=O)[C@H](Cc1c[nH]c2ccccc12)NC(=O)[C@H](Cc1ccccc1)NC(=O)[C@H](C)NC(=O)[C@H](CCC(=O)O)NC(=O)[C@@H](N)CCCCN)C(C)C)[C@@H](C)CC)C(=O)N[C@@H](CC(N)=O)C(=O)N[C@@H](C)C(=O)O | Cyclin-dependent kinase 5, with p25 (CDK5, Homo sapiens, UniProt Q00535) | radiometric | 50 µM, 20 min | 80 |
| O=C(O)c1ccc2c(c1)nc(Nc1ccc(Cl)cc1)c1ncncc12 | HIPK4 | radiometric | 1 µM | 62 |
| CCCOc1ccc(OC)c(F)c1C(=O)c1ccc(C(=O)N[C@@H]2CNC[C@H]2NC(=O)c2ccc3[nH]ncc3c2)cc1 | Ribosomal protein S6 kinase alpha-1 (Rps6ka1, Rattus norvegicus, UniProt Q63531) |  | 0.1 µM | 119 |
| O=C(O)c1ccc2c(c1)nc(NCCc1cccc(F)c1)c1ccncc12 | HIPK4 | radiometric | 1 µM | -10 |
| CC1(C)CCC2=C(O1)c1ccccc1C(=O)C2=O | TcPGFS |  | 200 µM | 86 |
| Cc1ccc(C(=O)Nc2ccc(CN3CCN(C)CC3)c(C(F)(F)F)c2)cc1C#Cc1cnc2cccnn12 | Uncharacterized serine/threonine-protein kinase SBK3 (SBK3, Homo sapiens, UniProt P0C264) |  | 23.5 nM | 89 |
| Cc1nn(CC(F)(F)F)cc1Nc1nccc(NCc2ccc(S(N)(=O)=O)cc2)n1 | MARK2 | radiometric | 1 µM | 108 |
| COc1cccc(CCNc2nc3cc(C(=O)O)ccc3c3cncnc23)c1 | HIPK4 | radiometric | 1 µM | 135 |
| CC1=CC(=O)c2ccccc2C1=O | TcPGFS |  | 200 µM | 68 |
| O=C(O)c1ccc2c(c1)nc(NCCc1ccccc1)c1ccncc12 | HIPK4 | radiometric | 1 µM | 5 |
| NS(=O)(=O)c1ccc(CNc2ccnc(Nc3cccc(CN4CCOCC4)c3)n2)cc1 | MARK2 | radiometric | 1 µM | 102 |
